Laboratory results from ChEMBL document CHEMBL4368887, “Synthesis and X-ray study of dispiro 8-nitroquinolone analogues and their cytotoxic properties against human cervical cancer HeLa cells” (Medchemcomm, 2019).
pIC50: −log10 of the molar value. Activity calls are given as the source filed them. The calls are words filed in the database; no cut-off is given here.

Tests used:
[1] = tested on: HeLa; assay: Induction of morphological changes in human HeLa cells assessed as rounded cells at IC50 after 24 hrs by phase contrast microscopic analysis; assay type: functional, cell-based
Procedure, shortened: (§1)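 HeLa cells in DMEM with 10% FBS at 37°C, 5% CO2. […] Morphology compared with untreated cells under phase contrast microscope.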

[2] = tested on: HeLa; assay: Induction of morphological changes in human HeLa cells assessed as cell shrinkage at IC50 after 24 hrs by phase contrast microscopic analysis; assay type: functional, cell-based; procedure, shortened: as §1
[3] = tested on: HeLa; assay: Induction of apoptosis in human HeLa cells assessed as apoptotic body formation at IC50 by DAPI staining-based fluorescence microscopic analysis; assay type: functional, cell-based
Procedure, shortened: (§2)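 Cells at 1×10^5 per coverslip exposed at IC50 concentration. Fixed in methanol:acetic acid 3:1 v/v, stained with DAPI 5 µg/mL for 20 min. Nuclear morphology viewed by fluorescence microscopy with a […].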

[4] = tested on: HeLa; assay: Cytotoxicity against human HeLa cells after 72 hrs by MTT assay; assay type: functional, cell-based
Procedure, shortened: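 HeLa cells in DMEM with 4 mM L-glutamine, penicillin, streptomycin and 10% FBS. Seeded at 4000 cells/well, settled 24 h, then given serially diluted compound for 72 h at 37°C in 5% CO2. MTT in IMDM for 4 h, acidified ethanol lysis 15 min, A570 with 690 nm background. IC50 is 50% absorbance of untreated wells; three experiments in triplicate.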

[5] = tested on: HeLa; assay: Induction of apoptosis in human HeLa cells assessed as cytoplasmic shrinkage at IC50 by DAPI staining-based fluorescence microscopic analysis; assay type: functional, cell-based; procedure, shortened: as §2
[6] = tested on: HeLa; assay: Induction of apoptosis in human HeLa cells assessed as nuclear shrinkage at IC50 by DAPI staining-based fluorescence microscopic analysis; assay type: functional, cell-based; procedure, shortened: as §2
[7] = tested on: HeLa; assay: Induction of morphological changes in human HeLa cells assessed as disintegrated membrane at IC50 after 24 hrs by phase contrast microscopic analysis; assay type: functional, cell-based; procedure, shortened: as §1
[8] = tested on: HeLa; assay: Induction of morphological changes in human HeLa cells assessed as detached cells at IC50 after 24 hrs by phase contrast microscopic analysis; assay type: functional, cell-based; procedure, shortened: as §1
[9] = tested on: HeLa; assay: Induction of apoptosis in human HeLa cells assessed as chromatin condensation at IC50 by DAPI staining-based fluorescence microscopic analysis; assay type: functional, cell-based; procedure, shortened: as §2
[10] = Induction of hemolysis in human erythrocytes at IC50 by standard optical density assay relative to control; assay type: cell-based, Erythrocyte; settings: read-out: Activity
Procedure, shortened: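 Donor blood diluted in saline; RBCs spun down at 3000 rpm for 10 min and washed three times. Mixed with compound at a range of concentrations and incubated at 37°C in 5% CO2. Spun at 3000 rpm for 5 min, supernatant OD read at 570 nm. Hemolysis % calculated against saline (0%) and distilled water (100%) controls.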

[11] = tested on: HeLa; assay: Induction of ROS generation in human HeLa cells at IC50 after 3 hrs by DCFH-DA dye-based flow cytometric analysis; assay type: functional, cell-based
Procedure, shortened: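 Harvested, washed twice in PBS, then 5 µM DCFH-DA (final) in DMEM for 10 min at 37°C. Flow cytometry at ex 485 / em 530 nm on 20000 cells per sample. Output is % of cells with DCF green fluorescence.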

[12] = tested on: HeLa; assay: Induction of morphological changes in human HeLa cells assessed as swollen cells at IC50 after 24 hrs by phase contrast microscopic analysis; assay type: functional, cell-based; procedure, shortened: as §1
[13] = tested on: HeLa; assay: Induction of apoptosis in human HeLa cells at IC50 after 48 hrs by Annexin V-FITC/propidium iodide staining based flow cytometric analysis (reference value: 100%); assay type: functional
[14] = tested on: HeLa; assay: Induction of apoptosis in human HeLa cells assessed as increase in caspase3 levels at IC50 after 24 hrs by Western blot analysis; assay type: functional, cell-based
Procedure, shortened: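 Extracts of treated cells quantified by Bradford assay. 50 μg protein run on 12% SDS-PAGE and transferred to nitrocellulose. Blocked in 5% skim milk in PBS for 1 h at room temperature, primary antibody overnight, goat anti-mouse 1:2000. Three independent experiments in triplicate.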

[15] = tested on: HeLa; assay: Induction of apoptosis in human HeLa cells assessed as late apoptotic cells level at IC50 after 48 hrs by Annexin V-FITC/propidium iodide staining based flow cytometric analysis (reference value: %); assay type: functional
[16] = tested on: HeLa; assay: Induction of apoptosis in human HeLa cells assessed as early apoptotic cells level at IC50 after 48 hrs by Annexin V-FITC/propidium iodide staining based flow cytometric analysis (reference value: 0%); assay type: functional
[17] = tested on: HeLa; assay: Induction of apoptosis in human HeLa cells assessed as necrotic cells level at IC50 after 48 hrs by Annexin V-FITC/propidium iodide staining based flow cytometric analysis (reference value: %); assay type: functional
[18] = tested on: HeLa; assay: Induction of apoptosis in human HeLa cells assessed as viable cells level at IC50 after 48 hrs by Annexin V-FITC/propidium iodide staining based flow cytometric analysis (reference value: 77.09%); assay type: functional

| SMILES | Activity [1] | Activity [2] | Activity [3] | Activity [4] | pIC50 [4] | Activity [5] | Activity [6] | Activity [7] | Activity [8] | Activity [9] | hemolysis [10] [%] | Activity [11] | Activity [12] | Activity [13] [%] | Activity [14] | Activity [15] [%] | Activity [16] [%] | Activity [17] [%] | Activity [18] [%] |
| --- | --- | --- | --- | --- | --- | --- | --- | --- | --- | --- | --- | --- | --- | --- | --- | --- | --- | --- | --- |
| COc1ccc([C@@H]2[C@@H](c3ccccc3)N[C@]3(C(=O)Nc4ccc(Br)cc43)[C@]23CNc2c(cccc2[N+](=O)[O-])C3=O)cc1 | Active | Active | Active | Dose-dependent effect | 4.72 | Active | Active | Active | Active | Active | < 7 | Active | Active |  |  |  |  |  |  |
| COc1ccc([C@@H]2[C@@H](c3ccccc3)N[C@]3(C(=O)Nc4ccc(Cl)cc43)[C@]23CNc2c(cccc2[N+](=O)[O-])C3=O)cc1 | Active | Active | Active | Dose-dependent effect | 4.80 | Active | Active | Active | Active | Active | < 7 | Active | Active | 95.68 | Active | 1.42 | 85.33 | 0 | 2.44 |
| O=C1c2cccc([N+](=O)[O-])c2NC[C@@]12[C@H](c1ccc(F)cc1)[C@@H](c1ccccc1)N[C@]21C(=O)Nc2ccc(Cl)cc21 |  |  |  | Dose-dependent effect | 4.57 |  |  |  |  |  |  |  |  |  |  |  |  |  |  |
| O=C1c2cccc([N+](=O)[O-])c2NC[C@@]12[C@H](c1ccc(Br)cc1)[C@@H](c1ccccc1)N[C@]21C(=O)Nc2ccc(F)cc21 |  |  |  | Dose-dependent effect | 4.59 |  |  |  |  |  |  |  |  |  |  |  |  |  |  |
| O=C1c2cccc([N+](=O)[O-])c2NC[C@@]12[C@H](c1ccc(Cl)cc1)[C@@H](c1ccccc1)N[C@]21C(=O)Nc2ccc(F)cc21 |  |  |  | Dose-dependent effect | 4.60 |  |  |  |  |  |  |  |  |  |  |  |  |  |  |
| O=C1c2cccc([N+](=O)[O-])c2NC[C@@]12[C@H](c1ccc(Cl)cc1)[C@@H](c1ccccc1)N[C@]21C(=O)Nc2ccc(Br)cc21 | Active | Active | Active | Dose-dependent effect | 4.64 | Active | Active | Active | Active | Active | < 7 | Active | Active |  |  |  |  |  |  |
| O=C1c2cccc([N+](=O)[O-])c2NC[C@@]12[C@H](c1ccc(F)cc1)[C@@H](c1ccccc1)N[C@]21C(=O)Nc2ccc(Br)cc21 |  |  |  | Dose-dependent effect | 4.59 |  |  |  |  |  |  |  |  |  |  |  |  |  |  |
| O=C1c2cccc([N+](=O)[O-])c2NC[C@@]12[C@H](c1ccc(Cl)cc1)[C@@H](c1ccccc1)N[C@]21C(=O)Nc2ccc(Cl)cc21 | Active | Active | Active | Dose-dependent effect | 4.74 | Active | Active | Active | Active | Active | < 7 | Active | Active |  |  |  |  |  |  |
| O=C1c2cccc([N+](=O)[O-])c2NC[C@@]12[C@H](c1ccc(Br)cc1)[C@@H](c1ccccc1)N[C@]21C(=O)Nc2ccc(Cl)cc21 | Active | Active | Active | Dose-dependent effect | 4.68 | Active | Active | Active | Active | Active | < 7 | Active | Active |  |  |  |  |  |  |
| O=C1c2cccc([N+](=O)[O-])c2NC[C@@]12[C@H](c1ccc(Br)cc1)[C@@H](c1ccccc1)N[C@]21C(=O)Nc2ccc(Br)cc21 |  |  |  | Dose-dependent effect | 4.60 |  |  |  |  |  |  |  |  |  |  |  |  |  |  |
| COc1cccc2c1C(=O)c1c(O)c3c(c(O)c1C2=O)C[C@@](O)(C(=O)CO)C[C@@H]3O[C@H]1C[C@H](N)[C@H](O)[C@H](C)O1 [DOXORUBICIN] |  |  |  | Dose-dependent effect | 4.85 |  |  |  |  |  |  |  |  |  |  |  |  |  |  |
| COc1ccc([C@@H]2[C@@H](c3ccccc3)N[C@]3(C(=O)Nc4ccc(F)cc43)[C@]23CNc2c(cccc2[N+](=O)[O-])C3=O)cc1 |  |  |  | Dose-dependent effect | 4.62 |  |  |  |  |  |  |  |  |  |  |  |  |  |  |
| O=C1c2cccc([N+](=O)[O-])c2NC[C@@]12[C@H](c1ccc(F)cc1)[C@@H](c1ccccc1)N[C@]21C(=O)Nc2ccc(F)cc21 |  |  |  | Dose-dependent effect | 4.70 |  |  |  |  |  |  |  |  |  |  |  |  |  |  |
